Measured values reported in ChEMBL document CHEMBL2016500, “Discovery and evaluation of spirocyclic derivatives as antagonists of the neuropeptide Y5 receptor” (Bioorg Med Chem Lett, 2012).
Activity calls are given as the source filed them. No cut-off for these calls is given here.

How the values were obtained:
[1] = molecular target: T1, Neuropeptide Y receptor type 5 (Homo sapiens, UniProt Q15761); assay: Displacement of [125I]PPY from human recombinant NPYY5 receptor expressed in insect Sf9 membranes; assay type: cell membranes
T1 sequence (Q15761 whole entry): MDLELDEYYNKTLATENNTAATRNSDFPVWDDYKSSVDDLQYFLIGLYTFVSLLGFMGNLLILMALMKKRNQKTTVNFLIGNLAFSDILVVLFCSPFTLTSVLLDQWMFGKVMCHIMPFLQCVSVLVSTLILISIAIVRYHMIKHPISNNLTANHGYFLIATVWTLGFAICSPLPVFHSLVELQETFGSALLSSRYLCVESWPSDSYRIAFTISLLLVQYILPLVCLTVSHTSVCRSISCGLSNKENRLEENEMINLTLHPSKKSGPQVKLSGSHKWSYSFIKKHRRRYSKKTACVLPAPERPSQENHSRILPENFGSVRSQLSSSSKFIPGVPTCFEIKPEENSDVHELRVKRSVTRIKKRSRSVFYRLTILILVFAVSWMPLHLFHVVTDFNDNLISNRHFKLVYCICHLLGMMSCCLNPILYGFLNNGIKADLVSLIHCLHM

Rattus norvegicus [2] = assay: Antiobesity activity in diet-induced obese rat assessed as decrease body weight at 5 mg/kg bid; assay type: functional, organism-based; set-up: dose 5 mg/kg
Procedure, shortened: (§1)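 Diet-induced obese rats dosed 5 mg/kg bid over a 4-day study. Food intake and body weight followed.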

Liver microsomes [3] = assay: Intrinsic clearance in human liver microsomes; assay type: ADME, Microsome
Procedure, shortened: (§2)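 Metabolic stability in human or rat liver microsome preparations. Total intrinsic clearance scaled from in vitro microsomal half-life, given in […].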

Liver microsomes [4] = assay: Intrinsic clearance in rat liver microsomes; assay type: ADME, Microsome; procedure, shortened: as §2
[5] = Half life in rat; assay type: ADME, organism-based; settings: in vivo
[6] = Oral bioavailability in rat; assay type: ADME, organism-based; settings: in vivo
[7] = Ratio of unbound fraction in plasma to brain in rat; assay type: ADME, cell-free
Procedure, shortened: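 Unbound fraction measured separately in rat plasma and in rat brain; the value is expressed as fu,plasma/fu,brain.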

Plasma = assay: Unbound fraction in diet-induced obese rat plasma at 5 mg/kg bid; assay type: ADME, organism-based; set-up: dose 5 mg/kg; settings: in vivo
Procedure, shortened: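 Diet-induced obese rats given 5 mg/kg bid. Unbound drug concentrations measured in plasma and brain.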

Rattus norvegicus [8] = assay: Antiobesity activity in diet-induced obese rat assessed as decrease in food intake at 5 mg/kg bid; assay type: functional; set-up: scale not given: the % may be the effect or the level left; procedure, shortened: as §1
[9] = Ratio of unbound fraction in rat brain at 5 mg/kg bid to Ki for human recombinant NPYY5 receptor expressed in insect Sf9 membranes; assay type: ADME, organism-based, Membrane; set-up: dose 5 mg/kg; settings: in vivo
Procedure, shortened: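 Unbound drug concentrations were measured in plasma and brain of diet-induced obese rats dosed at 5 mg/kg bid. The ratio is unbound brain concentration divided by Ki.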

[10] = molecular target: T2, Neuropeptide Y receptor type 1 (Homo sapiens, UniProt P25929); assay: Binding affinity to human NPYY1
T2 sequence (P25929 whole entry): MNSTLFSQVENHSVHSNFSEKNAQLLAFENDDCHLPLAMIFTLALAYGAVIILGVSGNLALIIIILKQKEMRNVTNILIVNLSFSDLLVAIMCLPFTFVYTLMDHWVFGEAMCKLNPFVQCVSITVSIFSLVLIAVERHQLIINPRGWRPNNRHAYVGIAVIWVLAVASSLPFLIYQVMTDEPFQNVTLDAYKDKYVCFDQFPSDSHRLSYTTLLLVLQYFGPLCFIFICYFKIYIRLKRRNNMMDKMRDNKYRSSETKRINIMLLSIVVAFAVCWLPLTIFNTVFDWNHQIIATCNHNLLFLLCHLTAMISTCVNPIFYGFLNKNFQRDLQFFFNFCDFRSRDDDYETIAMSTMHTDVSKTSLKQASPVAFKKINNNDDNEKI

Brain = assay: Unbound concentration in diet-induced obese rat brain at 5 mg/kg bid; settings: in vivo

SMILES | Ki [1] [nM] | CLint (Liver microsomes [3]) [mL/min/kg] | CLint (Liver microsomes [4]) [mL/min/kg] | also measured
O=C1O[C@]2(CC[C@H](C(=O)Nc3ccn(-c4ccccc4F)n3)CC2)c2cnccc21 | – | – | – | Activity (Rattus norvegicus [2]): Active
CN(C(=O)Nc1cnc(-c2ccccc2)cn1)[C@H]1CC[C@@]2(CC1)OC(=O)c1ccncc12 | 0.9 | < 7 | 12 | –
CN(C(=O)Nc1ccn(-c2ccccc2F)n1)[C@H]1CC[C@]2(CC1)OC(=O)c1ccncc12 | 0.8 | < 7 | 28 | –
CN(C(=O)Nc1ccn(-c2ccccc2F)n1)[C@H]1CC[C@@]2(CC1)OC(=O)c1ccccc12 | 22 | – | – | –
CN(C(=O)Nc1ccn(-c2ccccc2F)n1)[C@H]1CC[C@]2(CC1)OC(=O)c1ccccc12 | 0.7 | 24 | 165 | –
CN(C(=O)Nc1cnc(-c2ccccc2)cn1)[C@H]1CC[C@@]2(CC1)Cc1cnccc1C(=O)O2 | 82 | < 26 | 86 | –
CC(C)(C)S(=O)(=O)N[C@H]1CC[C@H](C(=O)Nc2ccc(C(F)(F)F)cn2)CC1 | 5 | – | – | –

Further molecules by falling Ki [1], results first:

Ki [1] [nM] | CLint (Liver microsomes [3]) [mL/min/kg] | CLint (Liver microsomes [4]) [mL/min/kg] | SMILES | also measured
2330 | < 7 | – | O=C1O[C@]2(CC[C@@H](N(CC(F)(F)F)C(=O)Nc3cnc(-c4ccccc4)cn3)CC2)Cc2ccccc21 | –
849 | – | – | O=C(Nc1ccn(-c2ccccc2F)n1)NC1CCC2(CC1)OC(=O)c1ccncc12 (mixture of isomers) | –
301 | – | – | O=C(CC1CCC2(CC1)Cc1ccccc1C(=O)O2)Nc1cnc(-c2ccccc2)cn1 (mixture of isomers) | –
188 | – | – | CN(C(=O)Nc1ccn(-c2ccccc2F)n1)[C@H]1CC[C@@]2(CC1)Cc1cnccc1C(=O)O2 | –
11 | – | – | CCN(C(=O)Nc1cnc(-c2ccccc2)cn1)[C@H]1CC[C@@]2(CC1)Cc1ccccc1C(=O)O2 | –
10 | 67 | > 1120 | CN(C(=O)Nc1ccn(-c2ccccc2F)n1)[C@H]1CC[C@]2(CC1)OCc1ccccc12 | –
8 | 68 | > 1120 | CN(C(=O)Nc1ccn(-c2ccccc2F)n1)[C@H]1CC[C@]2(CC1)COc1ccccc12 | –
4.6 | 59 | 333 | CN(C(=O)Nc1cnc(-c2ccccc2)cn1)[C@H]1CC[C@@]2(CC1)Cc1ccccc1C(=O)O2 | –
2.4 | 28 | 290 | CN(C(=O)Nc1ccn(-c2ccccc2F)n1)[C@H]1CC[C@@]2(CC1)Cc1ccccc1C(=O)O2 | –
1 | < 6 | < 25 | CN(C(=O)Nc1cnc(-c2ccccc2)cn1)[C@H]1CC[C@]2(CC1)OC(=O)c1ccncc12 | half-life [5]: 2 h; bioavailability [6]: 80%; Ratio [7]: 3.3; Cp(f) (Plasma): 67 nM; Activity (Rattus norvegicus [8]): <10%; Activity (Rattus norvegicus [2]): inactive; Ratio [9]: 25; Ki [10]: > 10000 nM; Concentration (Brain): 27 nM
